Experimental data published in ChEMBL document CHEMBL4627283, “Discovery and optimization of 4-oxo-2-thioxo-thiazolidinones as NOD-like receptor (NLR) family, pyrin domain-containing protein 3 (NLRP3) inhibitors” (Bioorg Med Chem Lett, 2020).
Active and inactive are the calls of the source. The rule behind the calls is not given here.

Columns and labels:
[1] = Half life in human liver microsomes in presence of NADPH; format: ADME, Microsome
Summary of the method: (§1)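 Stability in human and mouse liver microsomes incubated with an NADPH regenerating system; half-life (min) and hepatic clearance (mL/min/kg) determined.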

[2] = target: Cystic fibrosis transmembrane conductance regulator (Homo sapiens) (UniProt P13569); experiment: Inhibition of CFTR in human HT-29 cells assessed as effect on intracellular chloride efflux at 20 uM relative to control; format: cell-based
Sequence of Cystic fibrosis transmembrane conductance regulator (Homo sapiens) (P13569 whole entry, looked up, the tested form may be a part): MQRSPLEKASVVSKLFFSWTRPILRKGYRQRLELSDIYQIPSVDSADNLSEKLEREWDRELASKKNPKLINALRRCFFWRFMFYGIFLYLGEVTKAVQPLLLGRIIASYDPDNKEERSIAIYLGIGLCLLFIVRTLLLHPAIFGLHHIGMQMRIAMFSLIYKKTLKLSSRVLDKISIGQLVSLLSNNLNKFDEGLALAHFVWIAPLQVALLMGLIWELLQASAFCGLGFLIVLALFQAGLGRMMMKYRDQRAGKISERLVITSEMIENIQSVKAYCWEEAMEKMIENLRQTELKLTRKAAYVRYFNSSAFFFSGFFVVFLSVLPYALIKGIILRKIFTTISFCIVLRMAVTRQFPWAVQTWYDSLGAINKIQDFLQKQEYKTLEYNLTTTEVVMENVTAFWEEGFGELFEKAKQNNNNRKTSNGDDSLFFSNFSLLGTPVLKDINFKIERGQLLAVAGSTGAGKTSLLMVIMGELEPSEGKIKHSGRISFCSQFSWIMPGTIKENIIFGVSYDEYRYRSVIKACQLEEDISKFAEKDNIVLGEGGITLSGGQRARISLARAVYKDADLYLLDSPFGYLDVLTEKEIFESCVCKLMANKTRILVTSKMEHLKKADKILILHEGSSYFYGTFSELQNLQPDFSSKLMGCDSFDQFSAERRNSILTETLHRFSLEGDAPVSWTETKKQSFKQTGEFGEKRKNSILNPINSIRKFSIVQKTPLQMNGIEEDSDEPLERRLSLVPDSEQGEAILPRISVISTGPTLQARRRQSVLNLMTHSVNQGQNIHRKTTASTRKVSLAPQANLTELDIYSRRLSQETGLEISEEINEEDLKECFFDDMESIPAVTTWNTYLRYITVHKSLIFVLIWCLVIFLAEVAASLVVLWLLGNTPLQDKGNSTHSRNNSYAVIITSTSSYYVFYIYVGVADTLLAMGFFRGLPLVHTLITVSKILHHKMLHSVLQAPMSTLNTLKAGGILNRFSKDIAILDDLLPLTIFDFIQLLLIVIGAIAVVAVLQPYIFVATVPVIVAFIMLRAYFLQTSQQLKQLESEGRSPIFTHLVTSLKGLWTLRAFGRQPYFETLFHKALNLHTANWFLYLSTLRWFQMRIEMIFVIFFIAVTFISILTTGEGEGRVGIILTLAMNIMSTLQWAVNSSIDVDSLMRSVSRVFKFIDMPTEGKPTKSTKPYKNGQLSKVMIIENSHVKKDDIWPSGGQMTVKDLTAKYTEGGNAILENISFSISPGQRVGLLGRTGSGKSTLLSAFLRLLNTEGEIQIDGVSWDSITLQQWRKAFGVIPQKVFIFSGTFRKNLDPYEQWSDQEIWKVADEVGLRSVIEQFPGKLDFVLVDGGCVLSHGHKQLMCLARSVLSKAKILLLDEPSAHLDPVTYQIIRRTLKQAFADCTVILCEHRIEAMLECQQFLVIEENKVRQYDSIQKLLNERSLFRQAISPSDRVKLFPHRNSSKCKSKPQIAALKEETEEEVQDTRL

[3] = target: T1, NACHT, LRR and PYD domains-containing protein 3 (Homo sapiens, UniProt Q96P20); experiment: Inhibition of NLRP3 inflammasome (unknown origin) activation in LPS-primed bone marrow derived macrophage cells at 10 uM in presence of mono sodium urate relative to control
T1 sequence (Q96P20 whole entry, the tested form may be a part): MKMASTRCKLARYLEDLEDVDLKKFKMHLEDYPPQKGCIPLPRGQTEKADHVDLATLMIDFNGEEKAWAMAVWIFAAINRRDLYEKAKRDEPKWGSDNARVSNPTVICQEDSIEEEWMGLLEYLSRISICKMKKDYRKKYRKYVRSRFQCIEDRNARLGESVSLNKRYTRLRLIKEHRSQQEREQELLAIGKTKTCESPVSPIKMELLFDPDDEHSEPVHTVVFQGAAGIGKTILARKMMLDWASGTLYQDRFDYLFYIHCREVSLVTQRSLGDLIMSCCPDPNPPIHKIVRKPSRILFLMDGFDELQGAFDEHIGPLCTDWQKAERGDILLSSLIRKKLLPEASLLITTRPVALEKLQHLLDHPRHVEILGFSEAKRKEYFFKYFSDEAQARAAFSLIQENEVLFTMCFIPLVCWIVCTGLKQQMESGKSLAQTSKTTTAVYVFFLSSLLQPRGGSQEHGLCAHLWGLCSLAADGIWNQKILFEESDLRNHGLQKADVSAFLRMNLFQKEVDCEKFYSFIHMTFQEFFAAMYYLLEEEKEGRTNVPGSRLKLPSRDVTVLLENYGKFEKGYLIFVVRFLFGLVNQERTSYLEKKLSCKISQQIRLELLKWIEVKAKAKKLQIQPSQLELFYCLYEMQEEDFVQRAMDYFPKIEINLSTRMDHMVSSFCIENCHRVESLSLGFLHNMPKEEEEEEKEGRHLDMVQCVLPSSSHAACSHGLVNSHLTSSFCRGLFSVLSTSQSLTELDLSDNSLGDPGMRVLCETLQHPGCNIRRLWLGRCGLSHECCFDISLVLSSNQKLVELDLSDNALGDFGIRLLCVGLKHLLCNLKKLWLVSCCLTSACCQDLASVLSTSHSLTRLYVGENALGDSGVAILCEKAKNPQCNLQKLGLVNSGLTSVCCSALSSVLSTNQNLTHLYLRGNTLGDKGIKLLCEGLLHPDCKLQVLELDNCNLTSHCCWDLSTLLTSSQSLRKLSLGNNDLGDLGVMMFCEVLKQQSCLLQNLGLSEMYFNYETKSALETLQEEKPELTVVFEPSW

[4] = target: T1, NACHT, LRR and PYD domains-containing protein 3; experiment: Inhibition of NLRP3 inflammasome (unknown origin) activation in LPS-primed bone marrow derived macrophage cells assessed as effect on IL-1beta production in presence of nigericin by ELISA
Summary of the method: (§2)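 BMDMs pretreated with varied doses of compound, then LPS-primed and stimulated with nigericin; IL-1β in supernatant by ELISA, normalized to DMSO-treated control; IC50 given as mean ± SD.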

[5] = Clearance in mouse liver microsomes in presence of NADPH; format: ADME, Microsome; summary of the method: as §1
[6] = Half life in mouse liver microsomes in presence of NADPH; format: ADME, Microsome; summary of the method: as §1
[7] = Clearance in human liver microsomes in presence of NADPH; format: ADME, Microsome; summary of the method: as §1
Homo sapiens = species: Homo sapiens; experiment: Selectivity index, ratio of inhibition of NLRP3 inflammasome (unknown origin) activation in bone marrow derived macrophage cells at 10 uM to inhibition of CFTR in human HT-29 cells at 20 uM; format: cell-based
Summary of the method: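 Selectivity index: % NLRP3 inhibition in BMDMs at 10 μM divided by % CFTR inhibition in HT29 cells at 20 μM.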

[8] = target: T1, NACHT, LRR and PYD domains-containing protein 3; experiment: Inhibition of NLRP3 inflammasome (unknown origin) activation in LPS-primed bone marrow derived macrophages assessed as inhibition of IL-1beta secretion in presence of mono sodium urate by ELSIA
Summary of the method: (§3)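 LPS-primed BMDMs treated with compound (5 μM) and stimulated with nigericin (10 µM), ATP (2.5 mM) or MSU (150 µg/mL), over a time course or at increasing agonist doses; secreted IL-1β by ELISA.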

[9] = AUC in po or iv qd dosed Sprague-Dawley rat; format: ADME, organism-based; conditions: in vivo
Summary of the method: (§4)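 Sprague-Dawley rats given a single intravenous or oral dose; pharmacokinetic parameters (half-life, AUC, bioavailability) derived from the plasma profile.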

[10] = target: T1, NACHT, LRR and PYD domains-containing protein 3; experiment: Inhibition of NLRP3 inflammasome (unknown origin) activation in LPS-primed bone marrow derived macrophages assessed as inhibition of IL-1beta secretion in presence of ATP by ELISA; summary of the method: as §3
Mus musculus [11] = species: Mus musculus; experiment: Reversal of NLRP3 mediated metabolic disorder in mouse model of diabetes; format: functional, organism-based
[12] = target: T1, NACHT, LRR and PYD domains-containing protein 3; experiment: Inhibition of NLRP3 inflammasome (unknown origin) activation in LPS-primed bone marrow derived macrophages assessed as inhibition of IL-1beta secretion at 5 uM in presence of nigericin by ELISA; conditions: TDE = time-dependent effect; summary of the method: as §3
[13] = target: T1, NACHT, LRR and PYD domains-containing protein 3; experiment: Inhibition of NLRP3 inflammasome (unknown origin) activation in bone marrow derived macrophage cells assessed as effect on nigericin-induced TNF-alpha secretion at 5 uM by ELISA
Summary of the method: (§5)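 LPS-primed BMDMs given compound (5 μM), then nigericin (10 µM), ATP (2.5 mM) or MSU (150 µg/mL); TNF-α in supernatant measured by ELISA.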

[14] = target: T1, NACHT, LRR and PYD domains-containing protein 3; experiment: Inhibition of NLRP3 inflammasome (unknown origin) activation in LPS-primed bone marrow derived macrophages assessed as inhibition of IL-1beta secretion in presence of nigericin by ELISA; summary of the method: as §2
[15] = target: T1, NACHT, LRR and PYD domains-containing protein 3; experiment: Inhibition of NLRP3 inflammasome (unknown origin) activation in bone marrow derived macrophage cells assessed as effect on mono sodium urate-induced TNF-alpha secretion at 5 uM by ELISA; summary of the method: as §5
[16] = target: T1, NACHT, LRR and PYD domains-containing protein 3; experiment: Inhibition of NLRP3 inflammasome (unknown origin) activation in bone marrow derived macrophage cells assessed as effect on ATP-induced TNF-alpha secretion at 5 uM by ELISA; summary of the method: as §5
[17] = target: T1, NACHT, LRR and PYD domains-containing protein 3; experiment: Inhibition of NLRP3 inflammasome (unknown origin) activation in LPS-primed bone marrow derived macrophages assessed as inhibition of IL-1beta secretion at 5 uM in presence of mono sodium urate by ELISA; conditions: TDE = time-dependent effect; summary of the method: as §3
[18] = target: T2, Interferon-inducible protein AIM2 (Homo sapiens) (UniProt O14862); experiment: Inhibition of AIM2 inflammasome (unknown origin) activation in bone marrow derived macrophages assessed as inhibition of poly(dA:dT)-induced IL-1beta secretion at 5 uM by ELISA
T2 sequence (whole entry): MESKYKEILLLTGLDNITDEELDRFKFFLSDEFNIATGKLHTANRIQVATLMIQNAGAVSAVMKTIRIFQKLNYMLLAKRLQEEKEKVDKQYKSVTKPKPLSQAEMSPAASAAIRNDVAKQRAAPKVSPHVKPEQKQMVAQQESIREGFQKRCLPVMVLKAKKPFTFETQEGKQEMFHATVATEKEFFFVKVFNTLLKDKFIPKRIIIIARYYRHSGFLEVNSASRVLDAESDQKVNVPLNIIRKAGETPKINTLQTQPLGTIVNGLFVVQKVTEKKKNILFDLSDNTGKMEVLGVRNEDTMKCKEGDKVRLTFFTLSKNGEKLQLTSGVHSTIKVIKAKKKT
Summary of the method: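 LPS-primed BMDMs treated with compound (5 μM), then transfected with poly(dA:dT) (0.5 µg/ml) using Lipofectamine for various times; supernatant IL-1β by ELISA.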

Mus musculus [19] = experiment: In vivo inhibition of NLRP3 inflammasome activation in mouse model of cryopyrin-associated auto-inflammatory syndrome; format: functional, organism-based
[20] = target: T1, NACHT, LRR and PYD domains-containing protein 3; experiment: Inhibition of NLRP3 inflammasome (unknown origin) activation in LPS-primed bone marrow derived macrophages assessed as inhibition of IL-1beta secretion at 5 uM in presence of ATP by ELISA; conditions: TDE = time-dependent effect; summary of the method: as §3
[21] = target: NLR family CARD domain-containing protein 4 (Homo sapiens) (UniProt Q9NPP4); experiment: Inhibition of NLRC4 inflammasome (unknown origin) activation in bone marrow derived macrophages assessed as inhibition of Salmonella-induced IL-1beta secretion at 5 uM by ELISA
Sequence of NLR family CARD domain-containing protein 4 (Homo sapiens) (Q9NPP4 whole entry, the tested form may be a part): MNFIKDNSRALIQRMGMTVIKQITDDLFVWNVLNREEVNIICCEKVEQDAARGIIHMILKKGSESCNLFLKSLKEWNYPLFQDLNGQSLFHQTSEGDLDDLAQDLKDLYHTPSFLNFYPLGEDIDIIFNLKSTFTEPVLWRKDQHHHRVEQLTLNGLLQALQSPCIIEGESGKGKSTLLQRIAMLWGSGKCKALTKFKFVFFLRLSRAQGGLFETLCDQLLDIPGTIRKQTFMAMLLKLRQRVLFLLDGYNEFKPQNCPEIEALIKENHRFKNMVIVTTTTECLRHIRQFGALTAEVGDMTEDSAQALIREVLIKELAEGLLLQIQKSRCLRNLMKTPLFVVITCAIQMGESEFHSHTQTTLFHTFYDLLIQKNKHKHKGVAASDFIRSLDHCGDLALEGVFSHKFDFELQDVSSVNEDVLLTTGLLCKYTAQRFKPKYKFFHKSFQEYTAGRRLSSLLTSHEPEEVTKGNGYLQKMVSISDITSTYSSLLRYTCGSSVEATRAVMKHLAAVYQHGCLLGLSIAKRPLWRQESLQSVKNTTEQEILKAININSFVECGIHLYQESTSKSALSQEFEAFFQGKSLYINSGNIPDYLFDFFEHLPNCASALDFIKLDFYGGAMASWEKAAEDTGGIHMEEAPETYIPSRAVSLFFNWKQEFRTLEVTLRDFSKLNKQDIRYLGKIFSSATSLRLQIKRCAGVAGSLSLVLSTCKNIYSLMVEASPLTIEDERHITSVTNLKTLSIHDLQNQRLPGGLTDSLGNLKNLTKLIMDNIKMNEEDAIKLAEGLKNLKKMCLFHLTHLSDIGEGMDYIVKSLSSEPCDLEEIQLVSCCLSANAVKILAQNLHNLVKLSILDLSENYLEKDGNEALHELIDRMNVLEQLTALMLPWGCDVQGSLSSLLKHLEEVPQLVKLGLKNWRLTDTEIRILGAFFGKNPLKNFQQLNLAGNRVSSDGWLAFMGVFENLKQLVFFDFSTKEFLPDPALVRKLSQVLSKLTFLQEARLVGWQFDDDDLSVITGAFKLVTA
Summary of the method: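 LPS-primed BMDMs treated with compound (5 μM), then infected with Salmonella typhimurium for different times; supernatant IL-1β by ELISA.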

[22] = Oral bioavailability in Sprague-Dawley rat administered as single dose; format: ADME, organism-based; conditions: in vivo; summary of the method: as §4
[23] = target: T1, NACHT, LRR and PYD domains-containing protein 3; experiment: Inhibition of NLRP3 inflammasome (unknown origin) assessed as suppression of mono sodium urate-induced IL-1beta level by immunoblot analysis
Summary of the method: (§6)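 LPS-primed BMDMs treated with graded doses of test compound, then stimulated with MSU; IL-1β and cleaved caspase-1 (p20) in culture supernatants detected by immunoblot.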

[24] = target: T1, NACHT, LRR and PYD domains-containing protein 3; experiment: Inhibition of NLRP3 inflammasome (unknown origin) assessed as suppression of mono sodium urate-induced caspase 1 activation by immunoblot analysis; summary of the method: as §6

Compound	half-life [1]	inhibition [2]	inhibition [3]	IC50 [4]	CLhep predicted [5]	half-life [6]	CLhep predicted [7]	Selectivity Index (Homo sapiens)	other results
CN1CCN(C(=O)c2ccc(/C=C3\SC(=S)N(c4cccc(OC(F)(F)F)c4)C3=O)cc2)CC1	27.1 min	69%	76%	2.57 µM	83 mL/min/kg	3.7 min	12.8 mL/min/kg	1.1	–
O=C(c1ccc(/C=C2\SC(=S)N(c3cccc(C(F)(F)F)c3)C2=O)cc1)N1CCC(O)CC1	44.1 min	72%	80%	2.44 µM	82.4 mL/min/kg	4 min	10.3 mL/min/kg	1.11	–
O=C1/C(=C/c2ccc(-c3nnn[nH]3)cc2)SC(=S)N1CCc1cccc(C(F)(F)F)c1	–	–	67%	6.5 µM	–	–	–	–	–
O=C(Nc1ccccc1)c1ccc(/C=C2\SC(=S)N(c3cccc(C(F)(F)F)c3)C2=O)cc1	–	27%	32%	> 10 µM	–	–	–	1.19	–
C[C@]12CC[C@H]3[C@@H](CCC4=CC(=O)CC[C@@]43C)[C@@H]1CC[C@@H]2O [TESTOSTERONE]	277 min	–	–	–	–	–	2.8 mL/min/kg	–	–
CC(C)NCC(O)COc1cccc2ccccc12 (configuration not stated) [PROPRANOLOL]	15.6 min	–	–	–	86.6 mL/min/kg	1.7 min	15.3 mL/min/kg	–	–
O=C(O)c1ccc(/C=C2\SC(=S)N(Cc3cccc(F)c3)C2=O)cc1	–	> 10%	63%	3.52 µM	–	–	–	–	–
O=C(c1ccc(/C=C2\SC(=S)N(c3cccc(OC(F)(F)F)c3)C2=O)cc1)N1CCOCC1	187 min	68%	75%	3.18 µM	58.1 mL/min/kg	23.9 min	3.9 mL/min/kg	1.1	–
O=C(O)c1ccc(/C=C2\SC(=S)N(Cc3cccc(OC(F)(F)F)c3)C2=O)cc1	–	12%	29%	> 10 µM	–	–	–	–	–
CN1CCN(C(=O)c2ccc(/C=C3\SC(=S)N(c4cccc(C(F)(F)F)c4)C3=O)cc2)CC1	15.6 min	77%	81%	2.69 µM	86.6 mL/min/kg	1.7 min	15.3 mL/min/kg	1.05	–
O=C(O)c1ccc(/C=C2\SC(=S)N(Cc3cccc(C(F)(F)F)c3)C2=O)cc1	> 145 min	–	83%	2.4 µM	< 20.7 mL/min/kg	> 145 min	< 4.7 mL/min/kg	–	inhibition [8]: Dose-dependent effect; AUC [9]: 1930 ng·h/mL; inhibition [10]: Dose-dependent effect; Activity (Mus musculus [11]): Active; inhibition [12]: Tde; inhibition [13]: inactive; inhibition [14]: Dose-dependent effect; inhibition [15]: inactive; inhibition [16]: inactive; inhibition [17]: Tde; inhibition [18]: inactive; inhibition (Mus musculus [19]): Active; inhibition [20]: Tde; inhibition [21]: inactive; bioavailability [22]: 27%
O=C(O)c1ccc(/C=C2\SC(=S)N(CCCc3cccc(C(F)(F)F)c3)C2=O)cc1	–	–	68%	4.32 µM	–	–	–	–	–
O=C(O)c1ccc(/C=C2\SC(=S)N(CCc3cccc(C(F)(F)F)c3)C2=O)cc1	–	> 10%	74%	5.91 µM	–	–	–	–	–
O=C(O)c1ccc(/C=C2\SC(=S)N(Cc3ccc(-c4ccccc4)cc3)C2=O)cc1	–	11%	73%	7.63 µM	–	–	–	–	–
CN1CCN(C(=O)c2ccc(/C=C3\SC(=S)N(c4cccc([N+](=O)[O-])c4)C3=O)cc2)CC1	13.8 min	66%	81%	2.98 µM	86.5 mL/min/kg	1.8 min	15.8 mL/min/kg	1.23	–
O=C(O)c1ccc(/C=C2\SC(=O)N(Cc3cccc(C(F)(F)F)c3)C2=O)cc1	–	23%	67%	5.96 µM	–	–	–	–	–
O=C(O)c1ccc(/C=C2\SC(=S)N(c3cccc(C(F)(F)F)c3)C2=O)cc1	277 min	86%	71%	6.39 µM	69.8 mL/min/kg	12.6 min	2.8 mL/min/kg	0.83	inhibition [23]: Dose-dependent effect; inhibition [24]: Dose-dependent effect
CN1CCN(C(=O)c2ccc(/C=C3\SC(=S)N(Cc4cccc(C(F)(F)F)c4)C3=O)cc2)CC1	–	10%	35%	> 10 µM	–	–	–	–	–
O=C(c1ccc(/C=C2\SC(=S)N(c3cccc(C(F)(F)F)c3)C2=O)cc1)N1CCOCC1	> 145 min	74%	81%	2.74 µM	< 20.7 mL/min/kg	> 145 min	< 4.7 mL/min/kg	1.09	–
O=C(O)c1ccc(/C=C2\SC(=S)N(Cc3cccnc3)C2=O)cc1	–	> 10%	63%	6.27 µM	–	–	–	–	–
O=C1/C(=C/c2ccc(-c3nnn[nH]3)cc2)SC(=S)N1CCCc1cccc(C(F)(F)F)c1	–	> 10%	72%	4.85 µM	–	–	–	–	–
O=C1S/C(=C\c2ccc(-c3nnn[nH]3)cc2)C(=O)N1Cc1cccc(C(F)(F)F)c1	–	> 10%	63%	5.61 µM	–	–	–	–	–
O=C1/C(=C/c2ccc(-c3nnn[nH]3)cc2)SC(=S)N1Cc1cccc(C(F)(F)F)c1	–	–	67%	5.58 µM	–	–	–	–	–
